Inconclusive results are not listed.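 Rule for the calls, unless noted: active = viability at or below 27.92% in each of two runs, the all-compound median minus 4 SD; inconclusive = no clear call, values can overlap the other calls; inactive = the rest.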
Tests used:
[1] = OD615 S. cerevisiae growth inhibition, permissive medium, pilot counter-assay, permissive growth control for S. cerevisiae lifespan shortening project (AID 705;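 active = growth inhibition above 25% in both replicates, a cutoff set 3 SD above the mean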); conditions: OD615, 24 h, at 10 µM, active compounds read high
Procedure, shortened: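 Test system: Saccharomyces cerevisiae strain carrying genetically modified DeaD replicative-lifespan system; buffer or medium: SC raffinose/galactose permissive medium; dosing: one dose 10 µM, DMSO 0.25% final; times: 24 h exposure, 30 °C; measured by: OD at 615 nm; read-out basis: growth inhibition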

[2] = Restrictive medium S. cerevisiae growth inhibition, OD615, pilot screen of yeast lifespan reduction project, restrictive growth control (AID 706;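 active = growth inhibition above a set limit, 3 SD over mean compound inhibition, in both replicates, cut at about 43% in these data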;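 note: modified DeaD lifespan yeast strain shifted to restrictive glucose medium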); conditions: OD615, 48 h, at 10 µM, active compounds read high
Procedure, shortened: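 material = engineered S. cerevisiae DeaD strain | buffer or medium = glucose-based CSMM-D restrictive medium | dosing = one concentration, 10 µM final, 0.25% DMSO | schedule = 4 h pre-growth plus 48 h compound exposure, 30 °C | detection = OD615 absorbance reading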

[3] = viability gain of MRP-1-high H69AR cells under doxorubicin, pilot screen, MRP-1 activator project, CellTiter-Glo, duplicate (AID 807;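 active = viability increase at or above a cutoff of the median across tested compounds plus 3 SD, cut at about 8.5% in these data, passing the limit was not always enough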;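 note: compound pretreatment 18-22 h then 72 h combined with doxorubicin; 0% = doxorubicin alone and 100% = vehicle without doxorubicin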); conditions: H69AR viability with doxorubicin, CellTiter-Glo luminescence; at 10 µM; active compounds read high
[4] = growth suppression of beta-catenin knockout HCT116, pilot screen, human colon tumor cells (AID 823;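 active = cell viability at or below a set limit in both duplicate runs, the limit being the all-compound median minus 4 SD, cut at about 23% in these data, passing the limit was not always enough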;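 note: 0% = wells killed by 20 µM Hyamine and 100% = untreated DMSO cell wells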); conditions: CellTiter-Glo, 60 h, at 10 µM, active compounds read low
[5] = growth suppression of PTEN-deleted HCT116, pilot screen, cell-based, HCT116 clonal line, CellTiter-Glo (AID 824); conditions: 60 h, at 10 µM, active compounds read low;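 note: 0% = 20 µM Hyamine control and 100% = vehicle cell control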
[6] = inhibitors of the yeast RAM network, pilot screen, dse1pr::URA3 reporter, 5-FOA selection (AID 869;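 active = inhibition over a set limit, the all-compound mean plus 3 SD, in both replicate runs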;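 note: 0% = DMSO wells with no growth and 100% = 10 µM 1-NA-PP1 with full growth; RAM network block rescues cells from 5-FOA so hits raise OD615 growth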); conditions: S. cerevisiae dse1pr::URA3 5-FOA growth, OD615, 2 d; at 10 µM; active compounds read high; strain carries analog-sensitive mutant Cbk1 kinase
[7] = RAM signaling pathway blockade in yeast – S. cerevisiae, Pdr1DBD-CYC8 efflux-inhibited sensitized strain, primary screen (AID 1298;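 active = RAM network inhibition above 8.4% in each of two replicates, 3 SD over the compound average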;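 note: 0% = DMSO untreated cells without growth and 100% = 10 µM 1-NA-PP1 full growth; higher means more yeast growth rescued from 5-FOA killing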); conditions: S. cerevisiae cbk1-as DSE1-URA3 strain, 5-FOA growth OD615, 2 d; at 50 µM; active compounds read high

Cc1cc(C)n(C(=O)CCCC(=O)n2nc(C)cc2C)n1
inactive: growth inhibition [1] -10.5% | growth inhibition [2] -10.9% | viability increase [3] -1.19% | viability [4] 105% | viability [5] 97.4% | inhibition [6] 1.19% | RAM network inhibition [7] 2.92%

CC1(C)CC(=O)C=C(NCCCNC2CCCCC2)C1
inactive: growth inhibition [1] -9.9% | growth inhibition [2] -7.88% | viability increase [3] -2.17% | viability [4] 96.5% | viability [5] 93% | inhibition [6] 0.125% | RAM network inhibition [7] 1.72%

O=C(Cn1cc2c(n1)CCCCC2)NCc1ccccc1
inactive: growth inhibition [1] -13.4% | growth inhibition [2] 0.525% | viability increase [3] -0.82% | viability [4] 102% | viability [5] 86.5% | inhibition [6] 1.06% | RAM network inhibition [7] 3.47%

CN(C)C(=O)c1nnc(Cc2ccc(Cl)cc2)o1
inactive: growth inhibition [1] -8.24% | growth inhibition [2] 7.88% | viability increase [3] 2.17% | viability [4] 98.5% | viability [5] 108% | inhibition [6] 0.31% | RAM network inhibition [7] 7.05%

CCC(C)(c1ccc(C(=O)OC)s1)c1ccc(C(=O)OC)s1
inactive: growth inhibition [1] -5.53% | growth inhibition [2] -2.49% | viability increase [3] 1.15% | viability [4] 73.3% | viability [5] 76.8% | inhibition [6] 0.63% | RAM network inhibition [7] 1.02%

Cc1cccc(N=C2NC(=O)/C(=C3/C(=O)N(C)c4ccccc43)S2)c1C
inactive: growth inhibition [1] -18.4% | growth inhibition [2] -15.6% | viability increase [3] -7.01% | viability [4] 95.5% | viability [5] 91.1% | inhibition [6] 2.91% | RAM network inhibition [7] 1.77%

Cc1cc(Nc2ccc(Br)cc2F)n2nc(C)nc2n1
inactive: growth inhibition [1] -19.2% | growth inhibition [2] -14.2% | viability increase [3] -4.07% | viability [4] 88.3% | viability [5] 86% | inhibition [6] 0.87% | RAM network inhibition [7] -0.15%

CCc1cccc(Nc2cc(C)nc3ncnn23)c1
inactive: growth inhibition [1] -5.35% | growth inhibition [2] -1.55% | viability increase [3] -0.66% | viability [4] 99.8% | viability [5] 93% | inhibition [6] 0.465% | RAM network inhibition [7] 6.68%

Cn1c(Cn2c(=O)sc3ccccc32)nnc1SCc1ccccc1F
inactive: growth inhibition [1] -4.61% | growth inhibition [2] 5.46% | viability increase [3] -0.13% | viability [4] 96.6% | viability [5] 97.4% | inhibition [6] 2.95% | RAM network inhibition [7] 5.27%

Cc1ccc(C2CC(c3ccco3)n3nc(N)nc3N2)cc1 (configuration not stated)
inactive: growth inhibition [1] 4.36% | growth inhibition [2] 11.9% | viability increase [3] -1.44% | viability [4] 96.5% | viability [5] 99.8% | inhibition [6] -1.15% | RAM network inhibition [7] 3.41%

CCN(CCCNS(=O)(=O)c1ccc2c(c1)CCN2C(C)=O)c1cccc(C)c1
inactive: growth inhibition [1] -4.96% | growth inhibition [2] 9.51% | viability increase [3] -2.74% | viability [4] 75.3% | viability [5] 82.5% | inhibition [6] 0.28% | RAM network inhibition [7] 4.1%

O=C(CNC(=O)c1ccco1)OCC(=O)c1ccccc1
inactive: growth inhibition [1] -8.55% | growth inhibition [2] 3% | viability increase [3] -1.3% | viability [4] 97.3% | viability [5] 94.3% | inhibition [6] 0.98% | RAM network inhibition [7] 0.92%

CCOc1ccc(NC(=O)CSc2nc3c(c(=O)n2C)SC(C)C3)cc1 (configuration not stated)
inactive: growth inhibition [1] -13.6% | growth inhibition [2] -13.2% | viability increase [3] -0.83% | viability [4] 93.5% | viability [5] 91.6% | inhibition [6] 4.75% | RAM network inhibition [7] 5.69%

CCCC(=O)Nc1nc2ccc(S(=O)(=O)N3CCCCC3)cc2s1
inactive: growth inhibition [1] -20.7% | growth inhibition [2] -19.5% | viability increase [3] -6.94% | viability [4] 32.5% | viability [5] 37.3% | inhibition [6] 1.27% | RAM network inhibition [7] 1.93%

CCN(CC)CCOc1ccc(Br)cc1
inactive: growth inhibition [1] -12.9% | growth inhibition [2] -12.2% | viability increase [3] -0.72% | viability [4] 90.1% | viability [5] 103% | inhibition [6] 1.24% | RAM network inhibition [7] 1.1%

CCCc1cc(C(=O)Nc2cccnc2)no1
inactive: growth inhibition [1] 0.43% | growth inhibition [2] -0.16% | viability increase [3] -1.86% | viability [4] 100% | viability [5] 94.9% | inhibition [6] 0.915% | RAM network inhibition [7] -0.87%

CCCC(NS(=O)(=O)c1ccc(Br)cc1)C(=O)O (configuration not stated)
inactive: growth inhibition [1] -3.98% | growth inhibition [2] -0.42% | viability increase [3] -0.09% | viability [4] 104% | viability [5] 99.3% | inhibition [6] 0.57% | RAM network inhibition [7] 4.41%

CCCCCn1c(CNC(=O)c2cccs2)nc2ccccc21
inactive: growth inhibition [1] -5.02% | growth inhibition [2] 3.4% | viability increase [3] -2.58% | viability [4] 90.8% | viability [5] 94% | inhibition [6] 0.42% | RAM network inhibition [7] 3.16%

COCCSc1nc2c(c(=O)[nH]c(=O)n2C)n1Cc1cccc(C)c1
inactive: growth inhibition [1] 0.55% | growth inhibition [2] 0.3% | viability increase [3] -1.81% | viability [4] 90.2% | viability [5] 79.6% | inhibition [6] 1.57% | RAM network inhibition [7] 4.44%

COc1cc(C(=O)NCC(c2ccco2)N2CCCC2)ccc1OCc1c(C)noc1C (configuration not stated)
inactive: growth inhibition [1] 0.045% | growth inhibition [2] -23.7% | viability increase [3] -4.73% | viability [4] 82.7% | viability [5] 83.8% | inhibition [6] 1.03% | RAM network inhibition [7] 3.83%

CCN(CC)CCNC(=O)c1cc2c(=O)n(C)c3ccccc3c2n1C
inactive: growth inhibition [1] -4.52% | growth inhibition [2] -6.67% | viability increase [3] -4.8% | viability [4] 49.8% | viability [5] 51.4% | inhibition [6] 1.88% | RAM network inhibition [7] 0.31%

Cc1noc(NS(=O)(=O)c2ccc(NC(=O)COc3ccc(Cl)cc3Cl)cc2)c1C
inactive: growth inhibition [1] -2.93% | growth inhibition [2] 10.8% | viability increase [3] -0.49% | viability [4] 100% | viability [5] 98.6% | inhibition [6] 2.39% | RAM network inhibition [7] 7.51%

CC(=O)N1CCc2cc(S(=O)(=O)Nc3ccccc3N3CCN(C)CC3)ccc21
inactive: growth inhibition [1] -7.73% | growth inhibition [2] -1.75% | viability increase [3] -1.49% | viability [4] 94.8% | viability [5] 85.8% | inhibition [6] 1.71% | RAM network inhibition [7] 0.62%

CC(=O)Nc1ccc(-c2cc(NC(C)=O)n(-c3ccccc3)n2)cc1
inactive: growth inhibition [1] 2.46% | growth inhibition [2] -0.26% | viability increase [3] -1.76% | viability [4] 104% | viability [5] 91.7% | inhibition [6] 0.97% | RAM network inhibition [7] 3.1%

CCOC(=O)c1c(C)oc2cc(Br)c(O)c(Br)c12
inactive: growth inhibition [1] -19% | growth inhibition [2] -14.6% | viability increase [3] -2.05% | viability [4] 93.6% | viability [5] 85.7% | inhibition [6] 0.86% | RAM network inhibition [7] 0.68%

CC1CCCN(C(c2ccccc2)c2sc3ncnn3c2O)C1 (configuration not stated)
inactive: growth inhibition [1] -7.14% | growth inhibition [2] -1.14% | viability increase [3] 3.23% | viability [4] 96.6% | viability [5] 84.8% | inhibition [6] 2.16% | RAM network inhibition [7] 4.56%

COc1ccc(C)cc1NC(=O)c1cc2c(CO)cnc(C)c2oc1=N
inactive: growth inhibition [1] -16.1% | growth inhibition [2] -10.5% | viability increase [3] -0.06% | viability [4] 97.5% | viability [5] 89.7% | inhibition [6] 1.31% | RAM network inhibition [7] 0.63%

COCCCNC(=O)CS(=O)Cc1nc(-c2ccccc2C)oc1C (configuration not stated)
inactive: growth inhibition [1] -4.76% | growth inhibition [2] 18% | viability increase [3] -1.44% | viability [4] 97.9% | viability [5] 102% | inhibition [6] 0.445% | RAM network inhibition [7] 6.27%

COCCN1C=C(C(=O)OC)C(c2cc(Br)c(OC)c(OC)c2)C(C(=O)OC)=C1
inactive: growth inhibition [1] 1.89% | growth inhibition [2] -0.035% | viability increase [3] -2.7% | viability [4] 80.8% | viability [5] 71.9% | inhibition [6] 2.16% | RAM network inhibition [7] 8.73%

CC(=O)Nc1ccc(-n2c(C)c(C(C)=O)c(C(C)=O)c2C)cc1
inactive: growth inhibition [1] -2.51% | growth inhibition [2] -2.06% | viability increase [3] -2.3% | viability [4] 102% | viability [5] 101% | inhibition [6] 0.515% | RAM network inhibition [7] 4.97%

C=CCSC1=N/C(=C\c2ccc3c(c2)OCO3)C(=O)S1
inactive: growth inhibition [1] -6.71% | growth inhibition [2] -9.09% | viability increase [3] -5.28% | viability [4] 103% | viability [5] 96.7% | inhibition [6] 4.59% | RAM network inhibition [7] 7.07%

COc1cccc(OC)c1C(=O)Nc1ccc2c(c1)OCCO2
inactive: growth inhibition [1] -8.21% | growth inhibition [2] 0.395% | viability increase [3] -0.21% | viability [4] 99.8% | viability [5] 95.9% | inhibition [6] 1.23% | RAM network inhibition [7] 0.51%

CCCOC(=O)CSC1=C(C#N)C(c2ccccc2Cl)CC(=O)N1 (configuration not stated)
inactive: growth inhibition [1] 1.49% | growth inhibition [2] -25.7% | viability increase [3] -1.57% | viability [4] 66.3% | viability [5] 75.5% | inhibition [6] 1.75% | RAM network inhibition [7] 2.16%

Cc1c(C(=O)N2CCCCC2)sc(N)c1C#N
inactive: growth inhibition [1] 4.06% | growth inhibition [2] 4.32% | viability increase [3] -0.95% | viability [4] 96% | viability [5] 95.2% | inhibition [6] -0.355% | RAM network inhibition [7] 1.18%

O=C(CSc1oc(-c2ccco2)nc1S(=O)(=O)c1ccc(Cl)cc1)NCC1CCCO1 (configuration not stated)
inactive: growth inhibition [1] 1.39% | growth inhibition [2] 2.77% | viability increase [3] -1.13% | viability [4] 96.9% | viability [5] 95.1% | inhibition [6] -0.09% | RAM network inhibition [7] 1.57%

CC(C)Sc1nc(-c2cccs2)nc2c1c(=O)n(C)c(=O)n2C
inactive: growth inhibition [1] -2.16% | growth inhibition [2] -19% | viability increase [3] -6.85% | viability [4] 77.3% | viability [5] 69.4% | inhibition [6] 1.46% | RAM network inhibition [7] 7.05%

Source: PubChem BioAssay
